Measured values pooled from the literature.
Compare with care: the assays were run in different laboratories.

Compound	cell line	test	conditions	IC50
COc1cc2c3c(n(CCCn4ccnc4)c(=O)c2cc1OC)-c1nc2c(cc1C3=O)OCO2	HL-60	cell growth or viability, MTS	72 h	> 2 µM
COc1cccc2c1C(=O)c1c(O)c3c(c(O)c1C2=O)C[C@@](O)(C(=O)CO)C[C@@H]3O[C@H]1C[C@H](N)[C@H](O)[C@H](C)O1	NCI-H1299	cell growth or viability, MTT	72 h	0.77 µM
C=C(F)C(=O)N1CCN(c2nc(OC[C@@H]3CCCN3C)nc3c2CCN(c2cccc4cccc(Cl)c24)C3)C[C@@H]1CC#N	OV56	cell growth or viability, ATP luminescence	3D culture	> 1 µM
CC1(C)CCC(CN2CCN(c3ccc(C(=O)NS(=O)(=O)c4ccc(NCC5CCOCC5)c([N+](=O)[O-])c4)c(Oc4cnc5[nH]ccc5c4)c3)CC2)=C(c2ccc(Cl)cc2)C1	HL-60	cell growth or viability, ATP luminescence	48 h	3.04 µM
COc1cc2c(NC3CCN(CCCC(=O)NCCCCCCCCCCCC(=O)N[C@H](C(=O)N4C[C@H](O)C[C@H]4C(=O)NCc4ccc(-c5scnc5C)cc4)C(C)(C)C)CC3)nc(N3CCC(F)(F)CC3)nc2cc1OCCCN1CCCC1	NCI-H1299	cell growth or viability, CCK-8	8 days	5 µM
COc1cc(NC(=O)c2ccco2)ccc1S(N)(=O)=O	RAW264.7	cell growth or viability, MTT	48 h	> 100 µM
COc1cc2c3c(n(CCCN4CCOCC4)c(=O)c2cc1OC)-c1nc2c(cc1C3=O)OCO2	HL-60	cell growth or viability, MTS	72 h	> 2 µM
COc1ccc(NC(=O)C2=C(C)NC(C)=C(C(=O)Nc3ccc(OC)cc3OC)C2c2ccccc2)c(OC)c1	Vero	cell growth or viability, MTT		86.5 µM
CC#CCOc1ccc(/C=C/c2cc(OC)cc(OC)c2-c2cnnn2C(=O)NC(C)C)cc1	RAW264.7	NO release, inhibitor, Griess	24 h, LPS-stimulated	5.5 µM
COc1ccc(NC(=O)C2=C(C)NC(C)=C(C(=O)Nc3cc(OC)c(Cl)cc3OC)C2c2cccc(Cl)c2)c(OC)c1 (centres unmarked)	Vero	cell growth or viability, MTT		49.6 µM
Cc1ccc(-c2cc(C(F)(F)F)nn2-c2ccc(S(N)(=O)=O)cc2)cc1	RAW264.7	NO release, inhibitor, Griess	24 h, LPS-stimulated	> 20 µM
COc1cc(NC(=O)c2cccc(I)c2)ccc1S(N)(=O)=O	RAW264.7	cell growth or viability, MTT	48 h	> 100 µM
CC(C)c1ccccc1[C@@H]1CCCN1C1CC2(CCN(c3ccc(C(=O)NS(=O)(=O)c4ccc(NC[C@H]5CC[C@](C)(O)CC5)c([N+](=O)[O-])c4)c(Oc4cnc5[nH]ccc5c4)c3)CC2)C1	Maver1	cell growth or viability, ATP luminescence	48 h	0.00096 µM
COc1cc(NC(=O)c2ccc(C#N)cc2)ccc1S(N)(=O)=O	RAW264.7	cell growth or viability, MTT	48 h	> 100 µM
COc1cc(NC(=O)C2=C(C)NC(C)=C(C(=O)Nc3cc(OC)c(Cl)cc3OC)C2c2ccc(O)cc2)c(OC)cc1Cl	Vero	cell growth or viability, MTT		51.8 µM
COc1cc2c3c(n(CCCNCCO)c(=O)c2cc1OC)-c1nc2c(cc1C3=O)OCO2	HL-60	cell growth or viability, MTS	72 h	0.29 µM
CCCOc1ccc(/C=C/c2cc(OC)cc(OC)c2-c2cnnn2C(=O)NCCc2ccccc2)cc1	RAW264.7	NO release, inhibitor, Griess	24 h, LPS-stimulated	10.6 µM
